Screening data as filed in PubChem.
Shown are actives, neighbours in structure and some others; about 3.1% of the full set was active somewhere.
Cneo AK release: Cryptococcus neoformans cell lysis inducers, primary screen, AK release luminescence, single concentration; C. neoformans lysis, adenylate kinase release luminescence, 4 h; normalised: neutral wells 0, clomiphene wells 100; lysis activity, % at 15 µM; 360,000 compounds, 0.2% hits;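 active means mean lysis activity across replicates of at least 80%, whatever share of replicates individually reach that level; inactive means mean lysis activity below 80%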
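Material – log-phase Cryptococcus neoformans yeast cells · Input – 5 × 10^6 yeast cells/mL · Medium – fresh YPD growth medium · Doses – single compound concentration per well · Timing – static 4 h at 37 °C with compound, 1 h detection · Detection – adenylate kinase release luminescence · Read-out – signal increase indicating cell lysis · Control set – Clomiphene as positive lysis control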
rRNA inh HTS: reduced GFP signal of wild-type E. coli, primary screen, bacterial rRNA inhibitor project, GFP/RFP fluorescence, OD600, single point; GFP signal change (wild-type ribosome), % (test concentration not listed); AID 720706, 2013; E. coli WT GFP vs humanized-ribosome RFP mutants, 24 h; stronger effect = lower value; DMSO median 0, no signal -100; 350,000 compounds, 1.6% hits;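 active means significant combined selectivity score with lowered wild-type GFP, culture density cut under 30%, mutant RFP and density less affected; inactive means any of these conditions unmet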
E-sel inducer: E-selectin induction in HUVECs, primary screen, imaging, HUVEC, immunofluorescence imaging, single point; AID 686992, 2013; activation, % at 7.58 µM; normalized: neutral wells 0, TNF-alpha wells 100; 260,000 compounds, 0.37% hits;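 active means mean E-selectin-positive cell signal at least 10% of the positive control, reached in at least 60% of replicates, without over 20% cell loss; inconclusive means no rule given, readout overlaps actives, possibly toxicity-flagged; inactive means the rest, including those meeting only one limit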
Target sequence (P16581 whole entry, looked up): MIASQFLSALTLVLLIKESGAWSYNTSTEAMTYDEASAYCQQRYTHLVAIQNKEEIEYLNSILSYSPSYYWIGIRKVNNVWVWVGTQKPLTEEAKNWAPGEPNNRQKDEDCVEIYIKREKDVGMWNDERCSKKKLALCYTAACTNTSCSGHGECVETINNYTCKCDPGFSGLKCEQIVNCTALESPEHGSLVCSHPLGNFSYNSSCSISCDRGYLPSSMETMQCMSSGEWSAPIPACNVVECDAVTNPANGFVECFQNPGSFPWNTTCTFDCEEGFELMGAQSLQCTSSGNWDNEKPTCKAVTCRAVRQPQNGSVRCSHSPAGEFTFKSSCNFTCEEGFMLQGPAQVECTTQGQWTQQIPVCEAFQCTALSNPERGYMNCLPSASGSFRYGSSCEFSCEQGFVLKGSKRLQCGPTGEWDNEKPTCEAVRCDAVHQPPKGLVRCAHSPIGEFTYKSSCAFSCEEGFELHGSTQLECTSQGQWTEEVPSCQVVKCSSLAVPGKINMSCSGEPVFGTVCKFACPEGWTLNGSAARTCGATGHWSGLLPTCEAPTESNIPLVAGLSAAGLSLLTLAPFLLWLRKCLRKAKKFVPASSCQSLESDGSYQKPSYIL
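Test system: HUVEC; input: 3,000 HUVEC/well; measured by: immunofluorescence imaging; read-out: % PE-positive cells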
miR122 inh: miR-122 Renilla sensor signal increase in Huh7, primary screen, miR-122 inhibitor project, cell-based, single point, plate reader; Huh7 miR-122 Renilla luciferase sensor, 48 h; neutral wells = 0, positive control = 100; activation (reporter increase), % at 12.5 µM; 340,000 compounds, 0.3% hits; AID 602342, 2012;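 active means mean replicate activation score at least 90 and every replicate individually at or above 90; inconclusive means only one of the two criteria met; inactive means neither criterion met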;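 further: higher luciferase means less miR-122 activity so hits act as miR-122 inhibitors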
DENV2 CPE rescue: inhibitors of DENV2 cytopathic effect, primary screen, cell-based, plate reader, single concentration; CPE inhibition, % at 9.99 µM; AID 651640, 2012; DENV2-infected cells, cytopathic effect rescue; 350,000 compounds, 1.7% hits; in the data active means CPE inhibition above about 20%, passing the limit was not always enough; inconclusive means no clear call, values can overlap the other calls; tested in BHK-21 cells;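 further: 0% = median of neutral control wells and 100% = median of positive control wells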
Active calls of the source: *; ? = inconclusive; · = no result given; ! = not confirmed by another sample; [ ] = dose if it differs, or a comment.

SMILES	Cneo AK release	rRNA inh HTS	E-sel inducer	miR122 inh	DENV2 CPE rescue
Cn1c(N)c(C(=O)COC(=O)Cc2ccc(Cl)c(Cl)c2)c(=O)n(C)c1=O	-4.6	-34.9*	·	3.2	57.1*
CCn1c(C)nc2cc(C(=O)NNC(=S)Nc3ccccc3OC)ccc21	·	-19.5*	·	·	-1.9
O=C(Nc1ccccc1C(=O)N1CCCC1)c1ccccc1	-6.4	8.7	·	-3.3	19.3
CCc1ccc(O)c(CNCCNCc2cc(CC)ccc2O)c1	0.0	-51.5	-0.3	-3.9	72.8*
CC(C)[C@H](NC(=O)c1ccccc1)C(=O)N1CCC[C@H]1C(=O)NCCc1ccccc1Cl	·	1.4	0.0	·	4.1
COc1ccc(S(=O)(=O)Nc2ccc3c(c2)C(=O)N([C@H](C)CO)C[C@H](C)[C@@H](CN(C)C(=O)Nc2ccc(C(F)(F)F)cc2)OCCCC[C@H](C)O3)cc1	-0.6	19.1	-0.1	-4.8	6.1
CCN1CCN(C2=C(NS(=O)(=O)c3ccc(NC(C)=O)cc3)C(=O)c3ccccc3C2=O)CC1	-2.5	-2.5	·	16.0	7.8
COc1cc(/C=C/C(=O)O)cc(S(=O)(=O)NCCO)c1OC	-3.9	·	·	10.0	·
CC(OC(=O)c1ccc2c(=O)n3c(nc2c1)CCC3)C(=O)NC1CCCCC1C (centres undefined)	0.3	2.8	2.0	2.2	33.0*
COc1ccc(Nc2n[nH]c(N)c2C(N)=O)cc1	·	7.4	28.1*	1.5	-2.7
CCc1cc(Cn2nc(-c3ccccc3)cc2C(=O)NCc2ccc(C)cc2)on1	3.0	-2.5	-0.2	-7.1	111.4*
CNC[C@H]1Oc2ccc(N(C)C)cc2CC(=O)N(C)C[C@@H]1C	·	0.7	·	·	·
COCC(=O)Nc1ccc2c(c1)C(=O)N(C)C[C@H](OC)[C@H](C)CN(C(=O)Cc1cccnc1)[C@@H](C)CO2	-0.7	2.7	-0.1	·	1.1
N#C[C@H]1[C@@H](c2ccc(-c3ccccc3F)cc2)[C@H](CO)N1C(=O)C1CC1	-0.5	0.5	0.1	·	-1.9
COc1ccc(NC(=O)Nc2ccc3c(c2)CC(=O)N([C@@H](C)CO)C[C@@H](C)[C@H](CN(C)C(=O)Nc2ccc4c(c2)OCO4)O3)cc1	1.1	-2.5	0.2	8.9[16.7 µM]	4.1
COc1ccccc1S(=O)(=O)N(C)C[C@H]1Oc2cc(Br)ccc2S(=O)(=O)N([C@H](C)CO)C[C@H]1C	4.6	-34.0*!	2.8	68.4[16.7 µM]	4.8
COc1ccc2c3c([nH]c2c1)[C@@H](CO)N(S(C)(=O)=O)CC31CCN(Cc2nccs2)CC1	·	0.0	0.4	·	-2.9
CCS(=O)(=O)N1CC(=O)N2[C@H](CO)[C@@H](c3ccc(-c4ccccc4C)cc3)[C@@H]2C1	·	-0.7	·	·	·
C[C@H]1CN([C@@H](C)CO)C(=O)c2cc(N(C)C)ccc2O[C@H]1CN(C)Cc1ccc(C(=O)Nc2ccccc2N)cc1	·	-0.7	1.8	119.5*[16.7 µM]	-2.0
COc1ccc(C2C(C(=O)c3cccs3)=C(O)C(=O)N2c2cccc(C)n2)cc1 (centres undefined)	·	-18.1*	0.2	·	2.4
CNC(=O)C[C@@H]1CC[C@H]2[C@@H](COc3ccc(NC(=O)C4CC4)cc3C(=O)N2C)O1	47.0	-2.1	0.4	46.7[16.7 µM]	3.9
O=C(NCCc1ccc(Cl)cc1)c1ccc2[nH]c(=O)c(=O)[nH]c2c1	1.4	-24.6*	·	-4.0	-1.6
Cc1ccccc1S(=O)(=O)N1CC(=O)N2[C@H](C1)[C@@H](c1ccc(C#CC3CC3)cc1)[C@@H]2CO	·	-3.4	-0.6	·	16.6
CCC1=C(OC(=O)N(CC)CC)N2C(=O)OC(=NCC(=O)OC)[C@]2(Cc2ccccc2)[C@H]2C1=CC[C@H]1C(=O)N(C)C(=O)[C@H]12	-1.2	3.0	-0.9	3.7	6.9
C[C@@H]1CN([C@H](C)CO)C(=O)CCCn2cc(nn2)CO[C@H]1CN(C)Cc1ccc(C(=O)O)cc1	·	1.1	-0.1	·	13.0
SMILES	Cneo AK release	rRNA inh HTS	E-sel inducer	miR122 inh	DENV2 CPE rescue
CCN(CC(=O)NCc1cccs1)C(=O)/C=C/c1cc(OC)ccc1OC	-0.3	1.6	-0.6	·	-2.7
CC(C)(C)C1CCC(C(=O)Nc2ccc(N3CCOCC3)cc2N2CCOCC2)CC1 (centres undefined)	0.3	-20.4*	·	2.9	0.8
C[C@@H]1CCCCO[C@H](CN(C)C(=O)Nc2ccc(C(F)(F)F)cc2)[C@H](C)CN([C@H](C)CO)C(=O)c2cc(NC(=O)c3ccncc3)ccc2O1	-12.5	-0.5	8.1	-8.4[16.7 µM]	-0.8
C[C@H](CO)N1C[C@H](C)[C@H](CN(C)C(=O)NC2CCCCC2)Oc2ccc(NS(=O)(=O)c3ccc(F)cc3)cc2C1=O	-11.8	1.1	?	-5.1[16.7 µM]	-4.8
C[C@H](CO)N1C[C@H](C)[C@@H](CN(C)C(=O)NC2CCCCC2)Oc2ccc(NS(C)(=O)=O)cc2C1=O	-0.8	0.6	0.0	4.9[16.7 µM]	28.9*!
COc1ccc(-c2ccc([C@@H]3[C@@H](CO)N4CCCCN(CC5CCOCC5)C[C@H]34)cc2)cc1	-0.5	3.2	-0.2	20.9[16.7 µM]	47.7*
CCCNC(=O)NC[C@@H]1CC[C@H]2[C@H](CN2C(=O)C2CCOCC2)O1	·	·	·	·	-7.2
COc1ccc(NC(=O)Nc2ccc3c(c2)C(=O)N([C@H](C)CO)C[C@@H](C)[C@H](CN(C)S(=O)(=O)c2cccs2)OCCCC[C@@H](C)O3)cc1	-2.8	-5.1	1.1	-9.7[16.7 µM]	1.0
CNS(=O)(=O)c1cccc(C(=O)OCC(=O)c2c(N)n(Cc3ccccc3)c(=O)n(C)c2=O)c1	-1.1	-26.0*	·	·	-5.3
CCC(C)NCCOCCOc1ccc(Cl)c2ccccc12 (centres undefined)	3.6	-53.1*	2.5	-4.8	-1.2
Cc1c(O)ccc2c(CN(C)Cc3ccccc3)cc(=O)oc12	-1.9	-25.5*	0.2	3.8	10.4
CCOC(=O)Cc1csc(NC(=O)c2cccc([N+](=O)[O-])c2)n1	3.1	-2.3	·	3.7	-3.2
CN(CC(=O)Nc1ccc(Cl)c(Cl)c1)C1CCCCC1	-0.4	-19.4	75.2*	·	8.8
CCCC(=O)Nc1ccc2c(c1)OC[C@H](C)N(Cc1ccccc1)C[C@H](C)[C@@H](OC)CN(C)C2=O	·	-1.4	-0.2	·	31.6*
O=S(=O)(NCC[C@H]1CC[C@H](NS(=O)(=O)c2cccc(F)c2)[C@@H](CO)O1)c1cccc(F)c1	·	-6.1	-0.4	·	7.2
O=C1N(Cc2ccccc2)Cc2ccccc2[C@@H]2OC(c3ccc(OCCCO)cc3)=N[C@]12Cc1ccccc1	-17.4	·	·	·	26.5*
